Results from PubChem BioAssay.
Active and inactive are the calls of the source.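 Rule for the calls, unless noted: active = GFP response above 150% of the DMSO level; inconclusive = fewer than 70 events counted for a yeast strain; inactive = the rest.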

Columns and labels:
[1] = hit retest on RPL19A-GFP reporter strain – cell-based, S. cerevisiae, flow cytometry, cherry picks, mother/daughter gates, confirmation (AID 2270;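 active = GFP response below 50% of the DMSO control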); details: 3 h, at 10 µM, stronger effect = lower value, 100 = same GFP as DMSO wells
[2] = yeast TOR pathway reporter LAP4-GFP change – cell-based, cherry picks, flow cytometry, mother/daughter gates, confirmation (AID 2271;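 active = GFP response above 150% of the DMSO control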;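 note: ratio of sample to DMSO plate mean so 100% equals DMSO level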); details: S. cerevisiae LAP4-GFP strain, 3 h, at 10 µM, stronger effect = higher value, 100 means same as DMSO control
In short: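 Material: Alexa Fluor 633-labelled Saccharomyces cerevisiae GFP-fusion strain, single-plex | Amount: Yeast cells seeded at OD600 of 0.2 | Buffer or medium: SC growth medium | Schedule: 3 h exposure, 30 °C | Measured by: HT flow cytometry, GFP fluorescence channel | Evaluation: % GFP response vs DMSO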

[3] = TOR pathway reporter MEP2-GFP, retest of hits – S. cerevisiae, flow cytometry GFP, cherry picks, confirmation (AID 2272;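 active = GFP response above 150% of the DMSO control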;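 note: ratio of well signal to plate DMSO mean so 100% equals DMSO level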); details: S. cerevisiae MEP2-GFP strain, 3 h, at 10 µM, stronger effect = higher value
[4] = yeast AGP1-GFP fluorescence change, single-dose – cell-based, flow cytometry, S. cerevisiae, cherry picks, confirmation (AID 2273);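 note: median GFP channel fluorescence over the whole cell population gate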; details: S. cerevisiae AGP1-GFP strain, 3 h, at 10 µM
[5] = TOR pathway CIT2 reporter hit retest – S. cerevisiae, GFP fusion, cherry picks, mother/daughter gates, confirmation (AID 2274); details: S. cerevisiae CIT2-GFP strain, flow cytometry, 3 h, at 10 µM, stronger effect = higher value
[6] = measured here: daughter cell gate
[7] = measured here: mother cell gate
[8] = measured here: daughter cell gate response
[9] = measured here: mother cell gate response

| Structure (SMILES) | GFP response vs DMSO [1] | GFP response vs DMSO [1, 6] [%] | GFP response vs DMSO [1, 7] [%] | GFP response relative to DMSO [2] | GFP response relative to DMSO [2, 8] [%] | GFP response relative to DMSO [2, 9] [%] | GFP response vs DMSO [3] | GFP response, % of DMSO [4] | GFP response, % of DMSO [5] | GFP response, % of DMSO [5, 6] [%] | GFP response, % of DMSO [5, 7] [%] |
| --- | --- | --- | --- | --- | --- | --- | --- | --- | --- | --- | --- |
| CCCCN(CC)S(=O)(=O)c1ccc(C(=O)Nc2nnc(COC)o2)cc1 | 96.6% (inactive) | 96.7 | 98.1 | 100% (inactive) | 99.3 | 99.5 | 97.5% (inactive) | 103% (inactive) | 102% (inactive) | 100 | 101 |
| C=CCn1c(=O)c(C(=O)NCCc2ccccc2)c(O)c2ccccc21 | 98.4% (inactive) | 98.9 | 100 | 90.2% (inactive) | 89.6 | 91.9 | 96.2% (inactive) | 102% (inactive) | 99.7% (inactive) | 99.1 | 101 |
| Cc1nn2c(NCCCN3CCOCC3)c3c(nc2c1-c1ccccc1)CCC3 | 101% (inactive) | 102 | 101 | 98.2% (inactive) | 97.5 | 98.4 | 99% (inactive) | 103% (inactive) | 100% (inactive) | 101 | 101 |
| Cc1ccc(-n2ncc(C#N)c2/N=C/N(C)C)cc1 | 103% (inactive) | 101 | 103 | 101% (inactive) | 101 | 103 | 107% (inactive) | 94.2% (inactive) | 94.4% (inactive) | 92 | 79.7 |
| CC(=O)Nc1ccc(S(=O)(=O)NC(CC(=O)NCCC2=CCCCC2)C(C)C)cc1 (stereo not drawn) | 99.8% (inactive) | 99.4 | 101 | 99.2% (inactive) | 99.2 | 96.1 | 102% (inactive) | 101% (inactive) | 101% (inactive) | 101 | 101 |
| COc1cc(NC(=O)c2ccc(C)cc2C)ccc1NC(=O)c1cc2ccccc2o1 | 97.1% (inactive) | 95.9 | 94.4 | 97.7% (inactive) | 97.5 | 95.4 | 106% (inactive) | 105% (inactive) | 97.2% (inactive) | 101 | 97.1 |
| C/C(=N/NC(=O)c1ccc(C(C)(C)C)cc1)c1ccccn1 | 110% (inactive) | 107 | 101 | 231% (active) | 197 | 209 | 126% (inactive) | 90% (inactive) | 112% (inactive) | 115 | 98.2 |
| O=C(O)c1ccccc1C(=O)Nc1ccccc1 | 101% (inactive) | 101 | 99.5 | 94.4% (inactive) | 92.6 | 95.2 | 96.8% (inactive) | 104% (inactive) | 102% (inactive) | 101 | 101 |
| CN(c1ccccc1)S(=O)(=O)c1ccc(C(=O)Nc2nnc(-c3ccc(F)cc3)o2)cc1 | 99.1% (inactive) | 102 | 98.6 | 122% (inactive) | 128 | 120 | 149% (inactive) | 106% (inactive) | 131% (inactive) | 133 | 128 |
| Cc1ccc(C(=O)NNC(=S)NC(=O)COc2ccccc2)cc1 | 122% (inactive) | 92.1 | 110 | 223% (active) | 186 | 203 | 153% (inactive) | 134% (inactive) | 138% (inactive) | 139 | 110 |
| COc1ccccc1-c1noc(CCC(=O)Nc2cccc(C)c2)n1 | 99.9% (inactive) | 100 | 100 | 96.5% (inactive) | 96.5 | 96.5 | 97.5% (inactive) | 90.8% (inactive) | 95% (inactive) | 98.3 | 95.6 |
| O=C1C(Cl)=C(Nc2ccccc2O)C(=O)N1CCc1ccccc1 | 98% (inactive) | 97.8 | 97.9 | 103% (inactive) | 101 | 104 | 112% (inactive) | 104% (inactive) | 106% (inactive) | 104 | 104 |
| CC(=O)c1ccc2c3c(cccc13)C(=O)N(c1c(C)nn(C)c1C)C2=O | 100% (inactive) | 100 | 101 | 97.7% (inactive) | 97.9 | 97.5 | 102% (inactive) | 100% (inactive) | 96.4% (inactive) | 98.3 | 96.8 |
| COc1ccc(C(=O)Nc2c(N)nc[nH]c2=O)cc1 | 102% (inactive) | 99.3 | 99 | 97% (inactive) | 97.5 | 97.3 | 105% (inactive) | 103% (inactive) | 105% (inactive) | 103 | 102 |
| COc1ccc(OC)c(CNC(=O)CCC(=O)N2Cc3cccc(OC)c3Oc3ncccc32)c1 | 102% (inactive) | 100 | 101 | 90.6% (inactive) | 94.2 | 95.2 | 105% (inactive) | 109% (inactive) | 102% (inactive) | 101 | 103 |
| N=c1ccn(CC(=O)c2ccc(-c3ccccc3)cc2)cc1 | 99.7% (inactive) | 99.3 | 98.8 | 96.5% (inactive) | 93.6 | 99.5 | 104% (inactive) | 92.1% (inactive) | 96.4% (inactive) | 96.4 | 95.6 |
| COc1ccc(/C=C2/C(=O)ON=C2c2ccccc2)cc1OC | 102% (inactive) | 107 | 99.2 | 101% (inactive) | 102 | 99.5 | 102% (inactive) | 101% (inactive) | 102% (inactive) | 106 | 95.6 |

| Structure (SMILES) | GFP response vs DMSO [1] | GFP response vs DMSO [1, 6] [%] | GFP response vs DMSO [1, 7] [%] | GFP response relative to DMSO [2] | GFP response relative to DMSO [2, 8] [%] | GFP response relative to DMSO [2, 9] [%] | GFP response vs DMSO [3] | GFP response, % of DMSO [4] | GFP response, % of DMSO [5] | GFP response, % of DMSO [5, 6] [%] | GFP response, % of DMSO [5, 7] [%] |
| --- | --- | --- | --- | --- | --- | --- | --- | --- | --- | --- | --- |
| CCC(=O)Nc1ccc(NC(=O)c2cc3ccccc3o2)cc1 | 103% (inactive) | 99.3 | 104 | 99.5% (inactive) | 99.1 | 98.4 | 101% (inactive) | 101% (inactive) | 97.3% (inactive) | 95.6 | 96.8 |
| O=C(OC(c1ccc(NS(=O)(=O)c2ccccc2)cc1)(C(F)(F)F)C(F)(F)F)c1ccccc1 | 100% (inactive) | 101 | 100 | 94.9% (inactive) | 95.1 | 95.1 | 110% (inactive) | 104% (inactive) | 92.2% (inactive) | 95.2 | 91.8 |
| O=C(/C(=C/c1ccccc1)n1cncn1)c1ccc(Cl)cc1Cl | 96% (inactive) | 92.7 | 93.5 | 149% (inactive) | 125 | 162 | 98.8% (inactive) | 106% (inactive) | 86% (inactive) | 85.7 | 79.8 |
| COc1ccc(N2CCN(C(=O)C3CCCN(S(=O)(=O)c4ccc(C)cc4)C3)CC2)cc1 (stereo not drawn) | 95.2% (inactive) | 97.4 | 93.4 | 103% (inactive) | 104 | 104 | 105% (inactive) | 97.3% (inactive) | 103% (inactive) | 97.4 | 105 |
| C(=N\Nc1ccccn1)/c1c[nH]c2ccccc12 | 103% (inactive) | 102 | 104 | 97% (inactive) | 95.9 | 96.2 | 101% (inactive) | 104% (inactive) | 100% (inactive) | 99.2 | 98.1 |
| Cc1nc2ccccc2c(=O)n1/N=C/c1ccc([N+](=O)[O-])o1 | 104% (inactive) | 108 | 104 | 121% (inactive) | 120 | 121 | 116% (inactive) | 102% (inactive) | 121% (inactive) | 128 | 115 |
| Oc1ccc(C2Nc3cccc4cccc(c34)N2)cc1 | 99% (inactive) | 99.2 | 99.4 | 107% (inactive) | 105 | 111 | 97.8% (inactive) | 98.7% (inactive) | 100% (inactive) | 98.1 | 102 |
| Cc1ccc(C(=O)NNC(=S)NC(=O)c2ccco2)cc1 | 112% (inactive) | 113 | 109 | 120% (inactive) | 117 | 121 | 115% (inactive) | 103% (inactive) | 108% (inactive) | 114 | 102 |
| N/C(=N\OC(=O)c1cc(Br)ccc1Cl)c1ccccn1 | 101% (inactive) | 98.7 | 97.7 | 133% (inactive) | 125 | 135 | 110% (inactive) | 93.2% (inactive) | 112% (inactive) | 105 | 114 |
| Cc1cccc(NC(=O)c2ccccc2O)c1C | 97.3% (inactive) | 94.7 | 96.9 | 112% (inactive) | 104 | 116 | 99.3% (inactive) | 98.4% (inactive) | 95.8% (inactive) | 95.8 | 94.9 |
| COCc1cc(=O)[nH]c(SCCS(=O)(=O)c2ccc(Cl)cc2Cl)n1 | 110% (inactive) | 115 | 107 | 102% (inactive) | 100 | 105 | 100% (inactive) | 103% (inactive) | 119% (inactive) | 119 | 116 |
| CC(C)CC[n+]1ccccc1/C=C/c1ccc(N(C)C)cc1 | 98.2% (inactive) | 94.9 | 95.5 | 107% (inactive) | 108 | 107 | 126% (inactive) | 107% (inactive) | 115% (inactive) | 119 | 113 |
| Cc1ccc(-n2nnnc2C(Cl)(Cl)c2nnnn2-c2ccc(C)cc2)cc1 | 99.7% (inactive) | 98.8 | 98.6 | 136% (inactive) | 120 | 139 | 112% (inactive) | 100% (inactive) | 105% (inactive) | 106 | 100 |
| O=C1c2cccc3c([N+](=O)[O-])ccc(c23)C(=O)N1CCc1ccccn1 | 103% (inactive) | 104 | 99.2 | 164% (active) | 157 | 156 | 286% (active) | 120% (inactive) | 158% (active) | 156 | 144 |
| Cc1ccc(-c2ccc(CCC(=O)O)o2)cc1 | 102% (inactive) | 95.9 | 101 | 147% (inactive) | 139 | 150 | 95.7% (inactive) | 94.8% (inactive) | 90% (inactive) | 85 | 90.2 |
| CCOC(=O)c1csc(Nc2nc3ccc(F)cc3s2)n1 | 94.6% (inactive) | 95.2 | 94.2 | 103% (inactive) | 102 | 104 | 99% (inactive) | 93.4% (inactive) | 95.9% (inactive) | 97.4 | 95.6 |
